Screening data as filed in PubChem.
KCNK3 inh: human KCNK3 channel inhibition, primary screen; AID 602410; O14649; CHO-KCNK3 thallium flux, FluxOR fluorescence; active compounds read low; B-score at 10 µM; hit rate 0.84% among 340,000;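 active = B-score under library mean minus 4 SD, starting fluorescence ratio at most library mean plus 5 SD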;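 note: more negative B-score means stronger inhibition of thallium flux through KCNK3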
Target sequence (O14649 whole entry, looked up): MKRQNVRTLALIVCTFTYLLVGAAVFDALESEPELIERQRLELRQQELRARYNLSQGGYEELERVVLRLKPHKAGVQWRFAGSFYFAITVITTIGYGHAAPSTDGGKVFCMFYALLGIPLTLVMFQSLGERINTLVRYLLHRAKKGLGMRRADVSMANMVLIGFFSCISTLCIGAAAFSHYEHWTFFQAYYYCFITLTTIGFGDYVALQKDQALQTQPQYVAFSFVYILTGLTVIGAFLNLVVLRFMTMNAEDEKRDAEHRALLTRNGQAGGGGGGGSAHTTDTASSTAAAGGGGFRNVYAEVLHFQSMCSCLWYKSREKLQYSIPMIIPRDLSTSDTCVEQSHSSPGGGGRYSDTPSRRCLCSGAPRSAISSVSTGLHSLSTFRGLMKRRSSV
hERG rescue: hERG (human) protection from proarrhythmic block; activation (rescue from dofetilide block), less the hit threshold, % at 10 µM; AID 1511; Q12809; hit rate 0.51% among 310,000; CHO-hERG, FluxOR thallium flux, dofetilide IC70 present;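 active = activation above the mean of controls blocked by dofetilide plus 5 SD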;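 note: thallium influx through hERG after potassium depolarization seen as dye fluorescence rise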
KCNQ1 act: potentiates or activates the human KCNQ1 potassium channel; CHO-K1 KCNQ1, thallium flux FluxOR fluorescence; active compounds read high; P51787; B-score at 10 µM; AID 2648; hit rate 0.35% among 310,000;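 active = fluorescence ratio B-score, a plate-corrected score, at least three library SD, with initial intensity B-score within 5 SD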
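Assay system: CHO-K1 cells stably expressing KCNQ1; Medium: assay buffer with matched DMSO; Also added: K+/Tl+ depolarizing stimulus; Dosing: single dose; Timing: dye 90 min, compound 20 min, room temperature; Measured by: kinetic FluxOR thallium fluorescence, 10-s 1-Hz baseline, 110-s post-stimulus read; Read-out: peak-minus-minimum fluorescence over initial fluorescence, negative-control normalized, B-scored.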
KCNQ1 inh: inhibitors of human KCNQ1 potassium channel; P51787; CHO-K1 KCNQ1, FluxOR thallium flux fluorescence; active compounds read high; B-score at 10 µM; hit rate 1.3% among 310,000;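 active = compounds whose thallium flux B-score, printed positive for inhibition, exceeds three library SD while starting fluorescence stays within three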;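 note: channel opened by potassium depolarization with thallium stimulus after 20 min compound exposure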
Kir21 block: Kir2.1 (mouse) channel inhibition | P35561 | HEK293-Kir2.1, FluxOR thallium flux fluorescence; active compounds read low | B-score at 10 µM | hit rate 0.85% among 310,000;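 active = fluorescence ratio B-score at or below minus 3 SD of library scores, with starting-brightness B-score within 2 SD, cut at about -4.2 in these data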;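 note: channel flux triggered by added potassium and thallium sulfate stimulus; B-score of peak minus minimum fluorescence over baseline after thallium stimulus; more negative B-score means stronger Kir2.1 block with less thallium influx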
KCNK9 block: human KCNK9 channel inhibition; Q9NPC2; HEK293 KCNK9, FluxOR thallium flux fluorescence; active compounds read low; B-score at 10 µM; hit rate 1.2% among 310,000; AID 488922;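 active = ratio B-score over 3 SD below the library mean, with starting fluorescence within 5 SD of its mean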;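 note: negative B-score means less thallium flux so channel inhibition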
Active calls of the source: *; i = inactive; . = no result given. Sampled rows, rich in hits. Any-hit rate of the full collection: about 3.8%.

SMILES | KCNK3 inh | hERG rescue | KCNQ1 act | KCNQ1 inh | Kir21 block | KCNK9 block
NC1=NC2=C(CCCC2)C2(CCCCC2)S1 | i | -14.7 | i | i | -6.72* | i
Clc1cccc(Cl)c1CSc1cc2c(nn1)-c1ccccc1CC2 | i | -20.6 | i | i | 0.43 | i
N/C(Cc1ccc(Cl)cc1Cl)=N\OC(=O)c1cccs1 | i | -18.9 | i | i | -0.09 | i
COc1ccc(CCNC(=O)c2coc(=O)c(Br)c2)cc1 | . | -2.1 | i | i | -1.07 | i
Cc1ccc(S(=O)(=O)Nc2cc3c4c(c2)CCN4C(=O)CC3)cc1 | i | -12.9 | i | i | -0.99 | i
CN(C)CCCn1cnc2c(c1=N)C(c1ccccc1)c1ccc3ccccc3c1O2 (centres undefined) | i | -17.1 | i | i | -7.25* | i
C=C1CC2(OC1=O)c1ccccc1CCc1ccccc12 | i | . | . | . | . | .
CS(=O)(=O)Nc1cccc(C(=O)OCCCOc2ccc(F)cc2)c1 | i | -10.9 | i | i | -0.73 | i
CCC(=O)Nc1cccc(-c2cn3ccccc3n2)c1 | i | -4.9 | i | i | -0.3 | i
CC(C)CN(CC(C)C)S(=O)(=O)c1cc([N+](=O)[O-])ccc1N1CCCCCC1 | i | -0.2 | i | 7* | -2.22 | i
CC(Oc1ccc(Cl)cc1)C(=O)Nc1sccc1C(N)=O (centres undefined) | i | 6.6* | i | i | -1.81 | i
Cc1c(C(=O)N2CCN(C3CCS(=O)(=O)C3)CC2)oc2ccc(Cl)cc12 (centres undefined) | i | . | . | . | . | .
CN(CCCNC(=O)CCCOc1cc(=O)n(C)c2ccccc12)Cc1ccccc1 | i | -7.5 | 8* | i | 0.57 | i
Cc1ccc(C)c(/C=C/C(=O)c2ccccc(=O)c2O)c1 | i | 18.2* | 27* | i | -2.71 | i
COc1cccc(N(CC(=O)NC2CC3CCC2C3)S(=O)(=O)c2ccccc2)c1 (centres undefined) | i | -7.6 | i | i | -0.11 | i
CC(=O)c1c(C)[nH]c(C(=O)Nc2cccc(C(F)(F)F)c2)c1C | i | -9.1 | 7* | i | 2.09 | i
CN1/C(=C\C(=O)COc2ccc3c(c2)OCO3)C(C)(C)c2ccccc21 | i | -16.3 | i | i | -0.19 | -7.97*
C[C@H](CO)N1C[C@H](C)[C@@H](CN(C)C)Oc2c(NS(=O)(=O)c3ccc(F)cc3)cccc2C1=O | i | . | . | . | . | .
N=c1c2c(ncn1CCCO)Oc1ccc3ccccc3c1C2c1ccccc1 (centres undefined) | i | -10.9 | i | i | -4.24* | i
C[C@H](CO)N1C[C@H](C)[C@@H](CN(C)C(=O)Nc2ccc3c(c2)OCO3)Oc2ccc(NC(=O)C3CCCCC3)cc2C1=O | i | . | . | . | . | .
O=C(COC(=O)c1cc(-c2ccccc2Cl)nc2ccccc12)Nc1ncc(C(F)(F)F)cc1Cl | i | -5.7 | i | i | -0.97 | i
COc1ccc(-c2nnc(-c3ccc(C)cc3)o2)cc1 | i | -1.5 | i | i | -0.69 | i
N=C(N)SCc1cn(-c2ccccc2)nc1-c1ccc(Br)cc1 | -13.7* | -27.0 | i | 11* | -7.05* | i
CC(C)S(=O)(=O)C1=NSC2=NC(=O)/C(=C\c3ccc(-c4ccccc4)o3)C(=N)N21 | i | -30.3 | i | 8* | -3.34 | i
CN(C(=O)Cn1cccc1C1=NC(c2ccccc2)CO1)c1ccccc1 (centres undefined) | i | -9.7 | i | i | -4.66* | i
SMILES | KCNK3 inh | hERG rescue | KCNQ1 act | KCNQ1 inh | Kir21 block | KCNK9 block
Cc1cc(C)n(-c2ccc(C(=O)N3CCN(c4ccccn4)CC3)cc2)n1 | i | . | . | . | . | .
CC(C)(C)OC(=O)N[C@H](/C=C/c1ccccc1)C(=O)OC(C)(C)C | i | . | . | . | . | .
CC1CC(=O)N(CC(=O)Nc2ccc(F)cc2)c2ccccc2S1(=O)=O (centres undefined) | i | -6.0 | i | i | -0.58 | i
Cc1cc(C(=O)N2CCN(C(c3ccccc3)c3ccccc3)CC2)on1 | i | -10.6 | i | i | 0.17 | i
COc1ccc(N2CCN(C(=O)CSc3ccc([N+](=O)[O-])cc3)CC2)cc1 | i | -3.2 | i | 8* | -0.12 | i
CC(C)NC(=O)c1onc(CSc2ccc(Cl)cc2)c1C(=O)O | i | -6.7 | i | i | -0.71 | i
COCc1ccc(CN2CCC(n3nccc3NC(=O)CCOc3ccccc3)CC2)o1 | i | -10.3 | i | i | 0.14 | i
Cc1cccc(N2C(=O)/C(=C\c3ccc(OC(F)F)cc3)c3ccccc3C2=O)c1 | i | -2.7 | i | i | -4.35* | i
Cc1cc(C)c(C#N)c(N2CCN(Cc3ccccc3)CC2)n1 | i | -9.4 | i | i | -4.54* | i
CC1CN(C(=S)c2cccc([N+](=O)[O-])c2)CC(C)O1 (centres undefined) | i | -10.8 | i | i | 0.17 | i
CCN(CC)c1ccc(/C=N/NC(=O)c2nnn(-c3nonc3N)c2C(C)C)c(O)c1 | i | -18.4 | i | 7* | -1.75 | i
O=C(Cn1nnc(-c2ccccc2)n1)Nc1cccc(S(=O)(=O)N2CCCC2)c1 | i | -15.2 | i | i | 1.18 | i
Oc1ccc(Oc2ccc(Oc3ccc(O)cc3)cc2)cc1 | i | -8.7 | i | 13* | 0.31 | -6.91*
CN(C(=O)c1cccc(NC(=O)Cc2ccc(NC(=O)C3CCN(C(=O)c4ccccc4)CC3)cc2)c1)C1CCCC1 | i | . | . | . | . | .
OC(COCc1ccccc1)CN1CCc2ccccc2C1 (centres undefined) | i | -2.0 | i | i | 0.7 | i
COc1ccc(Cl)cc1NS(=O)(=O)c1ccc(OC)c(OC)c1 | i | -17.3 | i | i | -8.16* | i
O=C(NC(=S)Nc1ccccc1)c1cc(-c2ccccc2)nc2ccccc12 | i | 4.3 | 33* | i | 1.01 | i
O=c1c2ccc(Cl)cc2nc(-c2ccc([N+](=O)[O-])cc2)n1O | i | 6.7* | 35* | i | 1.03 | i
CCC(=O)N1CCN(c2ccccc2NC(=O)c2ccc(OC)c(Cl)c2)CC1 | i | -4.7 | i | i | -0.08 | i
CC[N+](C)(C)CC/C=C1/c2ccccc2Sc2ccc(Cl)cc21 | i | -6.0 | i | i | 1.89 | i
CC(=O)c1ccc(-c2nnc(CCC(=O)N(C)Cc3cccc4cnccc34)o2)s1 | i | -13.7 | i | i | 0.38 | i
CC(C)S(=O)(=O)C1=NSC2=NC(=O)/C(=C\c3ccc(-c4cccc(C(=O)O)c4)o3)C(=N)N21 | i | . | . | . | . | .
CC[n+]1ccc(/C=C/c2c[nH]c3ccccc23)cc1 | i | -24.1 | i | 10* | -5.94 | i
O=[N+]([O-])c1cc(S(=O)(=O)Nc2ccccc2)ccc1NCc1ccccc1 | i | -4.2 | i | i | 1.48 | -6.57*
Cc1cccc(NC(=O)CN2C(=O)S/C(=C\c3ccc(-c4cccc(C(=O)O)c4C)o3)C2=O)c1 | i | 21.4* | i | i | -0.5 | i
CCCC(=O)Nc1cccc(C(=O)Nc2ccccc2OCC)c1 | . | -8.7 | i | i | 0.15 | -7.8*
COc1cccc(C(=O)NNC(=O)C(=O)Nc2cccc(Cl)c2C)c1 | i | 23.4* | 36* | i | 1.23 | i
COc1ccc(Cc2nc(C(=O)Nc3ccc(Cl)cc3)cs2)cc1 | -17.9* | -11.1 | i | i | 0.18 | i
CCOc1nc(-c2ccc(Cl)cc2)nc2ccccc12 | i | -3.8 | i | i | 0.97 | i
